Source: PubChem (Broad Institute)
In the library only some 3.2% were active in any assay of this set; here they are far more common.
Cneo AK release: Cryptococcus neoformans lysis via adenylate kinase release. C. neoformans lysis, adenylate kinase release luminescence, 4 h; normalised: neutral wells 0, clomiphene wells 100. lysis activity, % at 15 µM. 360,000 tested, 0.2% active. AID 651654;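 active = mean lysis activity across replicates of at least 80%, whatever share of replicates individually reach that level; inactive = mean lysis activity below 80%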
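Material: C. neoformans cells; Schedule: 4 h static compound exposure, 37 °C, read 1 h post-reagent; Measured by: adenylate kinase release luminescence; Read-out: signal increase indicating cell lysis; Controls: Clomiphene as positive lysis control.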
DENV2 CPE: inhibitors of DENV2 cytopathic effect | 350,000 tested, 1.7% active | AID 651640 | DENV2-infected cells, cytopathic effect rescue, plate reader | CPE inhibition, % at 9.99 µM; in the data active = CPE inhibition above about 20%, passing the limit was not always enough; inconclusive = no clear call, values can overlap the other calls; tested in BHK-21 cells;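 also: 0% = median of neutral control wells and 100% = median of positive control wells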
Ecoli rRNA inh: selective bacterial rRNA inhibition in E. coli; E. coli WT GFP vs humanized-ribosome RFP mutants, fluorescence, 24 h; active compounds read low; DMSO median 0, no signal -100; GFP signal change (wild-type ribosome), % (test concentration not listed); 350,000 tested, 1.6% active;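 active = significant combined selectivity score with lowered wild-type GFP, culture density cut under 30%, mutant RFP and density less affected; inactive = any of these conditions unmet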
S100A4 inh HTS: blocks human S100A4 binding to myosin IIA peptide. P26447. S100A4/TAMRA-MyoIIA peptide fluorescence polarization. inhibition, % at 10.7 µM. 360,000 tested, 0.14% active. AID 652163;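 active = mean inhibition of at least 70% across replicates, with every replicate also reaching that level; inconclusive = mean inhibition reaches 70% but some replicates fall short; inactive = mean inhibition below 70%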
Target sequence (P26447 whole entry, looked up): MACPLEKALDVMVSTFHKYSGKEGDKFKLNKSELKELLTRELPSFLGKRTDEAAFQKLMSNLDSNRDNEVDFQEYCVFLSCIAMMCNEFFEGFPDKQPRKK
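Test system: S100A4 monomer protein; Medium: HEPES pH 7.2 with CaCl2, KCl, NaCl, DTT, Triton; Probe or stimulus: TAMRA-labelled myosin IIA heavy-chain peptide probe, 5 nM; Doses: one dose per compound; Times: polarization read 5 min after assay mix addition, stable 5–60 min; Benchmarks: neutral control DMSO, positive control TFP.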
AF4-AF9 inh: MLL-AF4/AF9 protein interaction inhibition. AlphaScreen, biotin-AF4 peptide binding to FLAG-AF9. inhibition, % at 10 µM. 350,000 tested, 0.47% active. AID 651704;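 active = every replicate reaching a set inhibition limit, whatever the replicate mean, cut at about 25% in these data; inconclusive = mean inhibition reaches that limit but some replicates miss it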;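 also: 0% = plate neutral control median and 100% = total signal loss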
PfHsp90 yeast 2: reduces growth (ATP signal) of yeast expressing P. falciparum Hsp90. S. cerevisiae expressing PfHsp90, BacTiter-Glo ATP, 48 h; yeast lacking PDR1 and PDR3 efflux regulators. inhibition, % at 9.4 µM. 310,000 tested, 0.32% active;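 active = every replicate shows inhibition above about 80%, whatever the replicate mean, limit read from the data; inconclusive = mean inhibition reaches the set limit but some replicate falls short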;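 also: 0% = DMSO neutral controls and 100% = 20 µM radicicol positive controls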
* hit, by the source's call; ? = inconclusive; / = not tested or not shown.

SMILES	Cneo AK release	DENV2 CPE	Ecoli rRNA inh	S100A4 inh HTS	AF4-AF9 inh	PfHsp90 yeast 2
O=C(COC(=O)c1cc(S(=O)(=O)N2CCCCC2)ccc1N1CCOCC1)NCCc1ccc(F)cc1	/	2	-20*	-4	2	-88
CO[C@H]1CN(C)C(=O)c2cc(NC(=O)Nc3cccc(F)c3)ccc2OC[C@H](C)N(C)C[C@H]1C	103*	29*	-4	18	2	/
COc1ccc(-c2ccc3c(c2)S(=O)(=O)c2cccc(C(=O)NCCOc4ccccc4Cl)c2C3=O)cc1OC	0	22*	8	-5	3	1
CN1C=C/C(=C\c2cc[n+](C)c3ccccc23)c2ccccc21	-1	-1	-16	0	56*	19
CCCN(C)C[C@H]1Oc2cc(C#Cc3cccc(OC)c3)ccc2S(=O)(=O)N([C@@H](C)CO)C[C@H]1C	59	-3	-1	0	7	/
CN(C)Cc1c(O)ccc2c(=O)c(-c3ccccc3)c(C(F)(F)F)oc12	2	4	-32*	14	-19	-3
CS(=O)(=O)N(CC1CCC1)C[C@@H]1N[C@@H](CO)[C@@H]1c1ccccc1	-1	5	1	/	/	/
O=C(Nc1ccc2c(c1)CCC2)c1cccc(OC(F)F)c1	-6	0	-24*	-1	-2	/
CN(C)S(=O)(=O)c1cccc2c1C(=O)c1ccccc1C2=O	/	23*	10	8	-2	1
O=C(c1ccc2c(c1)OCO2)N1CCCCN2[C@H](C1)[C@@H](c1ccc(-c3ccccc3)cc1)[C@@H]2CO	6	13	-54	2	-3	/
CCCNC(=O)N(C)C[C@H]1Oc2ncc(C#CC3CCCCC3)cc2C(=O)N([C@@H](C)CO)C[C@@H]1C	109*	?	4	4	-1	/
CCC(=O)N(C)C[C@@H]1Oc2ncc(-c3ccccc3F)cc2C(=O)N([C@H](C)CO)C[C@H]1C	-1	7	5	-3	0	/
COc1ccc(NC(=O)N(C)C[C@@H]2Oc3ccc(N(C)C)cc3C(=O)N([C@H](C)CO)C[C@@H]2C)cc1	1	6	1	35	0	/
COc1cccc(NC(=O)C2CCC(CNS(=O)(=O)c3cccs3)CC2)c1 (configuration not stated)	/	0	-21*	-5	-2	2
C[C@@H]1CN([C@@H](C)CO)C(=O)Cc2cc(NS(=O)(=O)c3ccccc3)ccc2O[C@@H]1CN(C)Cc1ccc(Cl)c(Cl)c1	85*	-10	-4	-6	-1	/
C[C@@H]1CN([C@H](C)CO)S(=O)(=O)c2ccc(-c3ccccc3F)cc2O[C@H]1CN(C)Cc1ccncc1	-4	29*	-49	-17	10	/
COc1ccc(NC(=O)N(C)C[C@H]2Oc3c(NC(=O)CCCCCC(=O)Nc4ccccc4N)cccc3C(=O)N([C@@H](C)CO)C[C@@H]2C)cc1	/	30*	2	8	2	/
O=C1CN(S(=O)(=O)Cc2ccccc2)C[C@H]2[C@@H](c3ccc(C#CC4CC4)cc3)[C@@H](CO)N12	/	4	3	1	2	/
CCC(=O)N1C[C@@H](C)[C@@H](OC)CN(C)C(=O)c2ccc(NC(=O)C3CCOCC3)cc2OC[C@H]1C	0	/	0	/	/	/
Cc1cc(C)cc(NC(=O)c2cccc3c2C(=O)N(C2CCCCC2)C3)c1	3	/	/	/	/	-22
CO[C@H]1CN(C)C(=O)c2cc(NC(=O)Nc3ccccc3Cl)ccc2OC[C@@H](C)NC[C@H]1C	1	20*	0	-16	0	/
C[C@@H]1CN([C@@H](C)CO)S(=O)(=O)c2ccc(-c3ccccc3)cc2O[C@@H]1CN(C)CC1CC1	4	19	4	-19	0	/
COc1ccc2c3c(n(C)c2c1)[C@@H](CO)N(C(=O)Nc1ccc(F)cc1)CC31CN(Cc2cccnc2)C1	/	2	4	9	27*	/
CC(C)NC(=O)Nc1ccc2c(c1)C(=O)N([C@@H](C)CO)C[C@H](C)[C@@H](CN(C)C)OCCCC[C@H](C)O2	1	-7	4	56	-1	/
CN1CCCCN2[C@H](CO)[C@@H](c3ccc(-c4ccc(F)cc4)cc3)[C@@H]2C1	7	61*	-2	-17	-3	/
SMILES	Cneo AK release	DENV2 CPE	Ecoli rRNA inh	S100A4 inh HTS	AF4-AF9 inh	PfHsp90 yeast 2
CNC(=O)C[C@H]1CC[C@@H]2[C@@H](COc3ccc(NC(=O)c4ccccc4Cl)cc3C(=O)N2C)O1	12	31*	0	-3	-1	/
Cc1ccc2nc3c(cc(S(=O)(=O)c4ccccc4)c(=N)n3Cc3ccco3)c(=O)n2c1	3	6	-21*	0	-3	-10
Cc1ccc(CN2CC(C(=O)Nc3ccc(S(=O)(=O)N4CCCCC4)cc3)CC2=O)cc1 (configuration not stated)	1	5	-30	1	1	-20
CN(c1ccccc1)S(=O)(=O)c1ccc(C(=O)NCc2ccc(F)cc2)cc1	2	2	-22	8	4	-6
COc1cccc(S(=O)(=O)N[C@H]2C=C[C@H](CC(=O)NCc3ccc(Cl)cc3)O[C@H]2CO)c1	/	1	-5	1	-5	/
C[C@H]1CN([C@@H](C)CO)S(=O)(=O)c2ccc(-c3ccc(F)cc3)cc2O[C@@H]1CN(C)C(=O)C1CCCCC1	0	52*	-9	-10	5	/
OCCN(Cc1ccccc1)Cc1ccccc1O	/	-2	5	2	0	9
Cc1cccc(N2CC(C(=O)Nc3cccc(S(=O)(=O)N4CCCCC4)c3)CC2=O)c1C (configuration not stated)	-1	-5	-25*	-1	1	4
CN(Cc1cn(-c2ccccc2)nc1-c1ccc2c(c1)OCO2)Cc1nccn1C	2	-2	-58	-1	33*	6
CCC1CCCCN1C(=S)NCc1ccccc1 (configuration not stated)	/	/	/	/	/	7
C[C@@H]1CN([C@H](C)CO)S(=O)(=O)c2ccc(C#C[C@@H](C)O)cc2O[C@H]1CN(C)C(=O)CN(C)C	51	-11	3	-1	-2	/
O=C(NCC1CCCCC1)[C@H]1[C@H](CO)[C@H]2Cn3c(ccc(C4=CCCC4)c3=O)[C@@H]1N2C(=O)CC1CC1	0	2	-4	-9	5	/
C[C@@H]1CN([C@H](C)CO)C(=O)Cc2cc(NC(=O)Cn3cnnn3)ccc2O[C@@H]1CN(C)CC1CCCCC1	-6	22*	2	-17	8	/
CO[C@H](CN(C)C(=O)C1CC1)[C@H](C)CN(C(=O)Nc1ccc(C(F)(F)F)cc1)[C@H](C)CO	-10	-2	-61	-2	-2	/
Cc1noc(C)c1NC(=O)Nc1cccc2c1O[C@H](CN(C)S(=O)(=O)c1cn(C)cn1)[C@H](C)CN([C@H](C)CO)C2=O	96*	-7	/	6	-5	/
O=C(Cc1cccs1)N/N=C\c1ccc([N+](=O)[O-])s1	/	-6	-57	-3	5	-58
Cc1[nH]c2ccccc2c1/C=N/NC(=O)c1ccccc1	/	-3	1	-7	1	-1
Cc1ccc(S(=O)(=O)N2CC[C@@H]3[C@H]2c2cc(-c4ccccc4F)ccc2N[C@@H]3CO)cc1	104*	2	-1	1	-4	/
